Results: PubChem BioAssay AID602212 (Southern Research Specialized Biocontainment Screening …, 2012)
Calls of active or inactive are those of the source.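 Rule for the calls: active = inhibition of 30% or more at any tested concentration; inactive = the rest.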

The compounds below were run on M18 aspartyl aminopeptidase (Plasmodium falciparum 3D7) (assay: inhibition of malaria M18 aspartyl aminopeptidase – biochemical, QFRET fluorogenic substrate, set 2, counter-screen for PfM1 aminopeptidase inhibitor project, dose response (AID 602212)). Settings: recombinant PfM18AAP, H-Glu-NHMec fluorogenic cleavage; series mostly up to 100 µM; inhibition: at the top concentration.
How it was run: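 Test system: recombinant PfM18AAP enzyme / Input: enzyme at 5 µg/mL final / Replication: triplicate / Detection: fluorescence at 370/460 nm / Compound: 10-point twofold dilution series, 100 down to 0.2 µM / Incubation: 90 min reaction at room temperature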

Row | SMILES | inhibition
1 | O=C(NCc1ccc2c(c1)OCO2)C1CCN(S(=O)(=O)c2ccc(Br)s2)CC1 | 14.1% (inactive)
2 | CC[C@H](C)[C@H](NS(=O)(=O)c1ccc(Br)s1)C(=O)NCc1ccc(Cl)cc1 | 2.95% (inactive)
3 | O=C(NCc1ccccc1)C1CCN(S(=O)(=O)c2ccc(Br)s2)CC1 | 21.7% (inactive)
4 | O=C(NCc1ccc(F)cc1)C1CCN(S(=O)(=O)c2ccc(Br)s2)CC1 | 14.8% (inactive)
5 | CC[C@H](C)[C@H](NC(=O)c1ccc(C(C)(C)C)cc1)C(=O)NCc1ccc2c(c1)OCO2 | 20.4% (inactive)
6 | CC[C@H](C)[C@H](NS(=O)(=O)c1ccc(Br)s1)C(=O)NCc1ccc2c(c1)OCO2 | 3.45% (inactive)
7 | CC[C@H](C)[C@H](NC(=O)c1ccc(C(C)(C)C)cc1)C(=O)NCc1ccc(Cl)cc1 | -35.7% (inactive)
8 | O=C(NCc1ccc(Cl)cc1)C1CCN(S(=O)(=O)c2ccc(Br)s2)CC1 | 1.76% (inactive)
